Results from PubChem BioAssay.
Results filed as inconclusive are left out.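 Rule for the calls, unless noted: active = cell viability at or below a set limit in both duplicate runs, the limit being the all-compound median minus 4 SD (cut at about 23% in these data, passing the limit was not always enough); inconclusive = no clear call, values can overlap the other calls; inactive = the rest.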

Key:
[1] = OD615 S. cerevisiae growth inhibition, permissive medium, pilot counter-assay, permissive growth control for S. cerevisiae lifespan shortening project (AID 705;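 active = growth inhibition above 25% in both replicates, a cutoff set 3 SD above the mean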); settings: OD615, 24 h, at 10 µM, stronger effect = higher value
Outline: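 Material: engineered DeaD yeast; Compound: one dose 10 µM, DMSO 0.25% final; Detection: absorbance (optical density) at 615 nm; Buffer or medium: permissive raffinose/galactose medium; Timing: 24 h exposure, 30 °C.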

[2] = Restrictive medium S. cerevisiae growth inhibition, OD615, pilot screen of yeast lifespan reduction project, restrictive growth control (AID 706;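 active = growth inhibition above a set limit, 3 SD over mean compound inhibition, in both replicates, cut at about 43% in these data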;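 note: modified DeaD lifespan yeast strain shifted to restrictive glucose medium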); settings: OD615, 48 h, at 10 µM, stronger effect = higher value
Outline: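 Buffer or medium: restrictive glucose medium (CSMM-D); test system: modified S. cerevisiae; doses: single dose of 10 µM compound final, 0.25% DMSO; schedule: 48 h compound exposure at 30 °C; detection: absorbance (optical density) measured at 615 nm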

[3] = viability gain of MRP-1-high H69AR cells under doxorubicin, pilot screen, MRP-1 activator project, CellTiter-Glo, duplicate (AID 807;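 active = viability increase at or above a cutoff of the median across tested compounds plus 3 SD, cut at about 8.5% in these data, passing the limit was not always enough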;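 note: compound pretreatment 18-22 h then 72 h combined with doxorubicin; 0% = doxorubicin alone and 100% = vehicle without doxorubicin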); settings: H69AR viability with doxorubicin, CellTiter-Glo luminescence; at 10 µM; stronger effect = higher value
[4] = growth suppression of beta-catenin knockout HCT116, pilot screen, human colon tumor cells (AID 823); settings: CellTiter-Glo, 60 h, at 10 µM, stronger effect = lower value;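 note: 0% = wells killed by 20 µM Hyamine and 100% = untreated DMSO cell wells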
[5] = growth suppression of PTEN-deleted HCT116, pilot screen, cell-based, HCT116 clonal line, CellTiter-Glo (AID 824;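 active = viability at or below 27.92% in each of two runs, the all-compound median minus 4 SD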;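 note: 0% = 20 µM Hyamine control and 100% = vehicle cell control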); settings: 60 h, at 10 µM, stronger effect = lower value
[6] = inhibitors of the yeast RAM network, pilot screen, dse1pr::URA3 reporter, 5-FOA selection (AID 869;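 active = inhibition over a set limit, the all-compound mean plus 3 SD, in both replicate runs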;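 note: 0% = DMSO wells with no growth and 100% = 10 µM 1-NA-PP1 with full growth; RAM network block rescues cells from 5-FOA so hits raise OD615 growth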); settings: S. cerevisiae dse1pr::URA3 5-FOA growth, OD615, 2 d; at 10 µM; stronger effect = higher value; strain carries analog-sensitive mutant Cbk1 kinase
[7] = RAM signaling pathway blockade in yeast – S. cerevisiae, Pdr1DBD-CYC8 efflux-inhibited sensitized strain, primary screen (AID 1298;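 active = RAM network inhibition above 8.4% in each of two replicates, 3 SD over the compound average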;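 note: 0% = DMSO untreated cells without growth and 100% = 10 µM 1-NA-PP1 full growth; higher means more yeast growth rescued from 5-FOA killing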); settings: S. cerevisiae cbk1-as DSE1-URA3 strain, 5-FOA growth OD615, 2 d; at 50 µM; stronger effect = higher value

CC1=C(C(=O)OC2CCCCC2)C(c2ccco2)C2=C(CC(C)(C)CC2=O)N1 (stereo unspecified)
inactive: growth inhibition [1] -8.2% | growth inhibition [2] -8.91% | viability increase [3] -7.87% | viability [4] 64.8% | viability [5] 62.7% | inhibition [6] 0.115% | RAM network inhibition [7] 2.03%

C=CCOc1ccc(C2c3c(oc4ccccc4c3=O)C(=O)N2c2ccccn2)cc1OCC (stereo unspecified)
inactive: growth inhibition [1] -13.9% | growth inhibition [2] -10.5% | viability increase [3] -5.39% | viability [4] 77.9% | viability [5] 74.6% | inhibition [6] 2.57% | RAM network inhibition [7] 6.03%

CCOc1ccc(C2CC(c3ccc(CC)cc3)n3nc(N)nc3N2)cc1 (stereo unspecified)
inactive: growth inhibition [1] 1.88% | growth inhibition [2] 21% | viability increase [3] 2.68% | viability [4] 91.5% | viability [5] 83.5% | inhibition [6] 1.54% | RAM network inhibition [7] 3.52%

Cc1ccc(Cn2ccc(NC(=O)c3cc(C(C)C)on3)n2)cc1
inactive: growth inhibition [1] -13.5% | growth inhibition [2] 5.14% | viability increase [3] 0.94% | viability [4] 97.1% | viability [5] 95.1% | inhibition [6] 1.97% | RAM network inhibition [7] 4.18%

COc1ccc(OCc2nnc3n2N=C(c2ccc(C)cc2)CS3)cc1
inactive: growth inhibition [1] -3.36% | growth inhibition [2] -2.56% | viability increase [3] 2.3% | viability [4] 95.4% | viability [5] 82.1% | inhibition [6] 1.57% | RAM network inhibition [7] 2.58%

O=C(Nc1ccccc1)N1CCN(Cc2ccc3c(c2)OCO3)CC1
inactive: growth inhibition [1] 5.22% | growth inhibition [2] -15.8% | viability increase [3] -1.15% | viability [4] 101% | viability [5] 96.8% | inhibition [6] 1.25% | RAM network inhibition [7] 2.76%

CCOc1ccc(NC(=O)CSc2nc3c(c(=O)n2-c2ccccc2OC)SCC3)cc1
inactive: growth inhibition [1] -4.54% | growth inhibition [2] -3.66% | viability increase [3] -2.57% | viability [4] 94.3% | viability [5] 82.5% | inhibition [6] 0.805% | RAM network inhibition [7] 1.18%

CCCC(=O)c1cc(F)c(N2CCN(S(=O)(=O)c3ccccc3)CC2)cc1C
inactive: growth inhibition [1] -7.04% | growth inhibition [2] -27.6% | viability increase [3] 1.53% | viability [4] 90.3% | viability [5] 88.5% | inhibition [6] 3.01% | RAM network inhibition [7] 3.18%

CCN(CCC(=O)Nc1cc(OC)cc(OC)c1)Cc1ccccc1
inactive: growth inhibition [1] 1.21% | growth inhibition [2] -14.7% | viability increase [3] -2.96% | viability [4] 84.4% | viability [5] 85.8% | inhibition [6] 2.68% | RAM network inhibition [7] 3.12%

Cc1ccc(C(=O)Nc2ccccc2NC(=O)c2ccc(C)o2)o1
inactive: growth inhibition [1] -1.73% | growth inhibition [2] 8.06% | viability increase [3] -3.39% | viability [4] 93.2% | viability [5] 91.6% | inhibition [6] 1.41% | RAM network inhibition [7] 3.58%

CCCN1CCC(N(C)CCc2ccc(OC)c(OC)c2)CC1
inactive: growth inhibition [1] -7.87% | growth inhibition [2] -16.1% | viability increase [3] -0.93% | viability [4] 88.4% | viability [5] 94.5% | inhibition [6] 0.465% | RAM network inhibition [7] 2.37%

CC(=O)SCCC(=O)N1C(C)CCCC1C(=O)O (stereo unspecified)
inactive: growth inhibition [1] -1.05% | growth inhibition [2] -7.75% | viability increase [3] -0.97% | viability [4] 95.9% | viability [5] 102% | inhibition [6] 0.62% | RAM network inhibition [7] 5.78%

CCOc1ccc(N(CC(=O)NCCCOC)S(C)(=O)=O)cc1
inactive: growth inhibition [1] 4.66% | growth inhibition [2] 3.23% | viability increase [3] -2.35% | viability [4] 98.9% | viability [5] 101% | inhibition [6] 0.95% | RAM network inhibition [7] 2.73%

CN1CCN(C(=O)c2ccccc2NC(=O)c2cccs2)CC1
inactive: growth inhibition [1] -11% | growth inhibition [2] -8.35% | viability increase [3] -2.33% | viability [4] 98.5% | viability [5] 91.7% | inhibition [6] 0.45% | RAM network inhibition [7] 2.03%

Clc1ccc2nc3ccccn3c2c1
inactive: growth inhibition [1] -6.63% | growth inhibition [2] -5.02% | viability increase [3] -4.02% | viability [4] 109% | viability [5] 106% | inhibition [6] 1.56% | RAM network inhibition [7] 2.48%

Nc1nc(SCC(=O)N2CCCc3ccccc32)n(-c2ccccc2)n1
inactive: growth inhibition [1] -4.37% | growth inhibition [2] 0.05% | viability increase [3] -4.68% | viability [4] 108% | viability [5] 99.3% | inhibition [6] 2.67% | RAM network inhibition [7] 6.67%

CCOC(=O)c1cnc2c(Cl)cc(Cl)cc2c1NCCOCCO
inactive: growth inhibition [1] 1.23% | growth inhibition [2] -11.6% | viability increase [3] -5.62% | viability [4] 81.8% | viability [5] 74.4% | inhibition [6] -0.09% | RAM network inhibition [7] 2.56%

O=C(c1ccccc1S(=O)(=O)NCc1ccccc1)N1CCCCC1
inactive: growth inhibition [1] -1.57% | growth inhibition [2] -5.03% | viability increase [3] -2.89% | viability [4] 98.6% | viability [5] 91% | inhibition [6] 1.01% | RAM network inhibition [7] 1.68%
